T1: Carbonic anhydrase (Candida albicans (strain SC5314 / ATCC MYA-2876) (Yeast)) (UniProt Q5AJ71)
T1 sequence (whole entry): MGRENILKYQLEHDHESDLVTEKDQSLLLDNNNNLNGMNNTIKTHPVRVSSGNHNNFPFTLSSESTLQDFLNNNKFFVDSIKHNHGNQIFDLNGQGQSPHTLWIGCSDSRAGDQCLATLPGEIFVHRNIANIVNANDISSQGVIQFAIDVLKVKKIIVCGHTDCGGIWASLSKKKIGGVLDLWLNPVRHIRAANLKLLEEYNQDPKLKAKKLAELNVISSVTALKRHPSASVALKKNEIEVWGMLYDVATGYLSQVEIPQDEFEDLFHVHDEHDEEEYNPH

T2: Carbonic anhydrase 2 (Cryptococcus neoformans) (UniProt Q3I4V7)
T2 sequence (whole entry): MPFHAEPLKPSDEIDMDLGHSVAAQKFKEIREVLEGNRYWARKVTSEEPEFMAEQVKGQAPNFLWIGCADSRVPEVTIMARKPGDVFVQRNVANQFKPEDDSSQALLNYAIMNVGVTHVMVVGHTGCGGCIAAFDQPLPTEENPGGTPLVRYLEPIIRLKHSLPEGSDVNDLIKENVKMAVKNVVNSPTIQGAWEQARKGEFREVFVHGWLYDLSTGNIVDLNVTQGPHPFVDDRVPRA

B1: Carbonic anhydrase 2 (Cryptococcus neoformans), Q3I4V7 (protein)
chain: T2 sequence (whole entry)
B2: Carbonic anhydrase (Candida albicans (strain SC5314 / ATCC MYA-2876) (Yeast)), Q5AJ71 (protein)
chain: T1 sequence (whole entry)

How the values were obtained:
[1] = target: T1, Carbonic anhydrase (Candida albicans (strain SC5314 / ATCC MYA-2876) (Yeast)); assay: Activation of Candida albicans beta-carbonic anhydrase Nce103 by stopped flow CO2 hydration assay
How it was run: (§1)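 Recombinant enzyme (prepared as in earlier work) preincubated with activator 15 min at room temperature. Stopped-flow CO2 hydration at 25 °C followed for 10 s, read with phenol red (0.2 mM) at 557 nm. Buffer was 20 mM Tris pH 8.3 with 20 mM NaClO4. CO2 ranged 1.7–17 mM. Initial velocity came from at least six traces of the first 5–10% of reaction, with the uncatalyzed rate subtracted. KA was fitted from activation versus activator concentration, using dilutions from a 10 mM aqueous stock. Mean of at least three determinations.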

[2] = target: T2, Carbonic anhydrase 2 (Cryptococcus neoformans); assay: Activation of Cryptococcus neoformans beta-carbonic anhydrase Can2 by stopped flow CO2 hydration assay; how it was run: as §1
[3] = substrate: NCCc1c[nH]cn1; conditions: Cryptococcus neoformans
[4] = substrate: NCCc1c[nH]cn1; conditions: Cryptococcus neoformans; 10 uM
[5] = substrate: NCCc1c[nH]cn1; conditions: Candida albicans
[6] = substrate: NCCc1c[nH]cn1; conditions: Candida albicans; 10 uM

| Molecule | KA [1] [µM] | KA [2] [µM] | further results |
| --- | --- | --- | --- |
| N[C@@H](Cc1ccccc1)C(=O)O | 15.5 | 44.1 | – |
| N[C@H](Cc1ccccc1)C(=O)O | 8.4 | 45.2 | – |
| N[C@@H](Cc1ccc(O)c(O)c1)C(=O)O | 0.96 | 43.3 | – |
| Nc1ccc(C[C@H](N)C(=O)O)cc1 | 23.7 | 30.4 | – |
| NCCc1c[nH]cn1 | 18.4 | 33.2 | – |
| N[C@@H](Cc1c[nH]cn1)C(=O)O | 24.1 | 45 | – |
| NCc1ccccn1 | 29.1 | 47 | – |
| N[C@H](Cc1c[nH]cn1)C(=O)O | 19.5 | 47.2 | – |
| CNC[C@@H](O)c1ccc(O)c(O)c1 | 13.2 | 32.8 | – |
| NCCN1CCNCC1 | 17.3 | 44.9 | – |
| NCCc1c[nH]c2ccc(O)cc12 | 28.6 | 46.7 | – |
| NCCc1ccccn1 | 30.2 | 46.3 | – |
| N[C@H](Cc1ccc(O)c(O)c1)C(=O)O | 2.5 | 35.1 | – |
| NCCc1ccc(O)c(O)c1 | 18.5 | 34.6 | – |
| N[C@@H](Cc1ccc(O)cc1)C(=O)O | 46.1 | 29.5 | – |
| NCCN1CCOCC1 | 25.4 | 40.1 | – |
| N[C@H](Cc1c[nH]c2ccccc12)C(=O)O | 43 | 42.1 | – |
| N[C@@H](Cc1c[nH]c2ccccc12)C(=O)O | 19.2 | 28.7 | – |
| B1 | – | – | Km [3]: 9 mM; kcat [3]: 3.9 ×10⁵ /s; kcat [4]: 6.8 ×10⁵ /s |
| B2 | – | – | Km [5]: 8.2 mM; kcat [5]: 8 ×10⁵ /s; kcat [6]: 20.1 ×10⁵ /s |
